{"source": "ChEMBL document CHEMBL1136807", "about": "“CC-1065 analogues bearing different DNA-binding subunits: synthesis, antitumor activity, and preliminary toxicity study” (J Med Chem, 2003)", "key": {"[1]": {"system": "Mus musculus", "experiment": "Number of mice bearing L1210 leukemia that survived after 30 days, after administration of 70 […] compound", "assay_type": "functional", "procedure,_shortened": "(§1)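 In vivo antitumor test in mice bearing L1210 leukemia, read out as increase in life span (ILS). Body weight was monitored. The optimal dose was defined as the dose giving the best antitumor efficacy with body weight loss ≤15%.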"}, "[2]": {"system": "Mus musculus", "experiment": "Increase in life span of mice bearing L1210 leukemia after administration of 70 […] compound; toxic", "assay_type": "functional, organism-based", "set-up": "dose 70 […]"}, "[3]": {"system": "Mus musculus", "experiment": "Increase in life span of mice bearing L1210 leukemia after administration of 25 […] compound", "assay_type": "functional", "procedure,_shortened": "as §1"}, "[4]": {"system": "Mus musculus", "experiment": "Number of mice surviving on day 180 treated with 100 […] compound; 4/8", "assay_type": "functional, organism-based"}, "[5]": {"system": "Mus musculus", "experiment": "Weight change in mice bearing L1210 leukemia after administration of 25 […] compound", "assay_type": "functional"}, "[6]": {"system": "Mus musculus", "experiment": "Weight change in mice bearing L1210 leukemia after administration of 42 […] compound", "assay_type": "functional"}, "[7]": {"system": "L1210", "experiment": "Compound was tested in vitro against L1210 leukemia cells", "assay_type": "functional, cell-based", "conditions": "Mus musculus", "procedure,_shortened": "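L1210 murine leukemia cells exposed to drug for 48 h; IC50 reported in nM.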"}, "[8]": {"system": "Mus musculus", "experiment": "Number of mice bearing L1210 leukemia that survived after 30 days, after administration of 25 […] compound", "assay_type": "functional", "procedure,_shortened": "as §1"}, "[9]": {"system": "Mus musculus", "experiment": "Weight change in mice bearing L1210 leukemia after administration of 70 […] compound", "assay_type": "functional"}, "[10]": {"system": "Mus musculus", "experiment": "Days until first mouse died treated with 100 […] compound", "assay_type": "functional", "procedure,_shortened": "(§2)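 Delayed-toxicity study in non-tumor-bearing BDF1 mice: single ip dose given on day 0, then animals observed for up to 180 days. Recorded the day the first mouse died and the number of mice alive on day 180, with 6–8 mice per group.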"}, "[11]": {"system": "Mus musculus", "experiment": "Number of mice bearing L1210 leukemia that survived after 30 days, after administration of 42 µg/kg compound"}, "[12]": {"system": "Mus musculus", "experiment": "Increase in life span of mice bearing L1210 leukemia after administration of 42 […] compound", "assay_type": "functional", "procedure,_shortened": "as §1"}, "[13]": {"system": "Mus musculus", "experiment": "Increase in life span of mice bearing L1210 leukemia after administration of 70 mg/kg compound", "assay_type": "functional", "procedure,_shortened": "as §1"}, "[14]": {"system": "Mus musculus", "experiment": "Number of mice surviving on day 180 treated with 100 […] compound; 2/8", "assay_type": "functional, organism-based", "procedure,_shortened": "as §2"}, "[15]": {"system": "Mus musculus", "experiment": "Number of mice bearing L1210 leukemia that survived after 30 days, after administration of 500 µg/kg compound"}, "[16]": {"system": "Mus musculus", "experiment": "Days until first mouse died treated with 1000 […] compound", "assay_type": "functional", "procedure,_shortened": "as §2"}, "[17]": {"system": "Mus musculus", "experiment": "Weight change in mice bearing L1210 leukemia after administration of 250 […] compound", "assay_type": "functional"}, "[18]": {"system": "Mus musculus", "experiment": "Number of mice bearing L1210 leukemia that survived after 30 days, after administration of 1000 […] compound", "assay_type": "functional", "procedure,_shortened": "as §1"}, "[19]": {"system": "Mus musculus", "experiment": "Number of mice surviving on day 180 treated with 2000 […] compound; 0/6", "assay_type": "functional, organism-based"}, "[20]": {"system": "Mus musculus", "experiment": "Increase in life span of mice bearing L1210 leukemia after administration of 1000 […] compound", "assay_type": "functional", "procedure,_shortened": "as §1"}, "[21]": {"system": "Mus musculus", "experiment": "Weight change in mice bearing L1210 leukemia after administration of 1000 […] compound", "assay_type": "functional"}, "[22]": {"system": "Mus musculus", "experiment": "Number of mice bearing L1210 leukemia that survived after 30 days, after administration of 250 […] compound", "assay_type": "functional", "procedure,_shortened": "as §1"}, "[23]": {"system": "Mus musculus", "experiment": "Increase in life span of mice bearing L1210 leukemia after administration of 250 […] compound", "assay_type": "functional", "procedure,_shortened": "as §1"}, "[24]": {"system": "Mus musculus", "experiment": "Increase in life span of mice bearing L1210 leukemia after administration of 500 […] compound", "assay_type": "functional", "procedure,_shortened": "as §1"}, "[25]": {"system": "Mus musculus", "experiment": "Days until first mouse died treated with 2000 […] compound", "assay_type": "functional", "procedure,_shortened": "as §2"}, "[26]": {"system": "Mus musculus", "experiment": "Weight change in mice bearing L1210 leukemia after administration of 500 […] compound", "assay_type": "functional"}, "[27]": {"system": "Mus musculus", "experiment": "Number of mice bearing L1210 leukemia that survived after 30 days, after administration of 100 […] compound", "assay_type": "functional", "procedure,_shortened": "as §1"}, "[28]": {"system": "Mus musculus", "experiment": "Increase in life span of mice bearing L1210 leukemia after administration of 45 […] compound", "assay_type": "functional", "procedure,_shortened": "as §1"}, "[29]": {"system": "Mus musculus", "experiment": "Number of mice bearing L1210 leukemia that survived after 30 days, after administration of 67 […] compound", "assay_type": "functional", "procedure,_shortened": "as §1"}, "[30]": {"system": "Mus musculus", "experiment": "Increase in life span of mice bearing L1210 leukemia after administration of 67 […] compound", "assay_type": "functional", "procedure,_shortened": "as §1"}, "[31]": {"system": "Mus musculus", "experiment": "Number of mice bearing L1210 leukemia that survived after 30 days, after administration of 45 µg/kg compound"}, "[32]": {"system": "Mus musculus", "experiment": "Number of mice surviving on day 180 treated with 100 […] compound; 8/8", "assay_type": "functional, organism-based"}, "[33]": {"system": "Mus musculus", "experiment": "Days until first mouse died treated with 100 […] compound; no death", "assay_type": "functional, organism-based"}, "[34]": {"system": "Mus musculus", "experiment": "Weight change in mice bearing L1210 leukemia after administration of 45 […] compound", "assay_type": "functional"}, "[35]": {"system": "Mus musculus", "experiment": "Increase in life span of mice bearing L1210 leukemia after administration of 100 […] compound", "assay_type": "functional", "procedure,_shortened": "as §1"}, "[36]": {"system": "Mus musculus", "experiment": "Weight change in mice bearing L1210 leukemia after administration of 100 […] compound", "assay_type": "functional"}, "[37]": {"system": "Mus musculus", "experiment": "Weight change in mice bearing L1210 leukemia after administration of 67 […] compound", "assay_type": "functional"}}}
{"smiles": "CC(=O)Nc1ccc2oc(C(=O)Nc3ccc4[nH]c(C(=O)N5C[C@@H](CCl)c6c5cc(O)c5ccccc65)cc4c3)cc2c1", "values": [{"measurement": "Survivors", "setting": "[1]", "result": 0}, {"measurement": "ILS", "setting": "[2]", "result": "Toxic"}, {"measurement": "ILS at 25 mg/kg", "setting": "[3]", "result": 120, "unit": "%"}, {"measurement": "No. of mice", "setting": "[4]", "result": "Mice surviving 4/8"}, {"measurement": "Weight change", "setting": "[5]", "result": 12, "unit": "%"}, {"measurement": "Weight change", "setting": "[6]", "result": -7, "unit": "%"}, {"measurement": "IC50", "setting": "[7]", "result": 0.65, "unit": "nM"}, {"measurement": "Survivors", "setting": "[8]", "result": 1}, {"measurement": "Weight change", "setting": "[9]", "result": -18, "unit": "%"}, {"measurement": "Days", "setting": "[10]", "result": 8}, {"measurement": "Survivors", "setting": "[11]", "result": 0}, {"measurement": "ILS at 42 mg/kg", "setting": "[12]", "result": 67, "unit": "%"}]}
{"smiles": "CC(=O)Nc1ccc2[nH]c(C(=O)Nc3ccc4[nH]c(C(=O)N5C[C@@H](CCl)c6c5cc(O)c5ccccc65)cc4c3)cc2c1", "values": [{"measurement": "Survivors", "setting": "[1]", "result": 0}, {"measurement": "ILS", "setting": "[13]", "result": 80, "unit": "%"}, {"measurement": "ILS at 25 mg/kg", "setting": "[3]", "result": 173, "unit": "%"}, {"measurement": "Weight change", "setting": "[5]", "result": 7, "unit": "%"}, {"measurement": "Weight change", "setting": "[6]", "result": 5, "unit": "%"}, {"measurement": "IC50", "setting": "[7]", "result": 1.2, "unit": "nM"}, {"measurement": "Survivors", "setting": "[8]", "result": 1}, {"measurement": "Weight change", "setting": "[9]", "result": -6, "unit": "%"}, {"measurement": "Days", "setting": "[10]", "result": 49}, {"measurement": "Survivors", "setting": "[11]", "result": 0}, {"measurement": "ILS at 42 mg/kg", "setting": "[12]", "result": 133, "unit": "%"}, {"measurement": "No. of mice", "setting": "[14]", "result": "Mice surviving 2/8"}]}
{"smiles": "CC(=O)Nc1cc(C(=O)Nc2cc(C(=O)N3CC(CCl)c4c3cc(O)c3ccccc43)n(C)c2)n(C)c1", "note": "(racemic)", "values": [{"measurement": "Survivors", "setting": "[15]", "result": 0}, {"measurement": "Days", "setting": "[16]", "result": 60}, {"measurement": "Weight change", "setting": "[17]", "result": 7, "unit": "%"}, {"measurement": "Survivors", "setting": "[18]", "result": 0}, {"measurement": "IC50", "setting": "[7]", "result": 44, "unit": "nM"}, {"measurement": "No. of mice", "setting": "[19]", "result": "Mice surviving 0/6"}, {"measurement": "ILS at 1000 mg/kg", "setting": "[20]", "result": 77, "unit": "%"}, {"measurement": "Weight change", "setting": "[21]", "result": -6, "unit": "%"}, {"measurement": "Survivors", "setting": "[22]", "result": 0}, {"measurement": "ILS at 250 mg/kg", "setting": "[23]", "result": 31, "unit": "%"}, {"measurement": "ILS at 500 mg/kg", "setting": "[24]", "result": 31, "unit": "%"}, {"measurement": "Days until first death", "setting": "[25]", "result": 29, "unit": "days"}, {"measurement": "Weight change", "setting": "[26]", "result": 5, "unit": "%"}]}
{"smiles": "O=C(Nc1ccc2[nH]c(C(=O)N3CC(CCl)c4c3cc(O)c3ccccc43)cc2c1)c1cc2cc(F)ccc2[nH]1", "note": "(racemic)", "values": [{"measurement": "Survivors", "setting": "[27]", "result": 0}, {"measurement": "ILS at 45 mg/kg", "setting": "[28]", "result": 137, "unit": "%"}, {"measurement": "Survivors", "setting": "[29]", "result": 0}, {"measurement": "ILS at 67 mg/kg", "setting": "[30]", "result": 160, "unit": "%"}, {"measurement": "Survivors", "setting": "[31]", "result": 0}, {"measurement": "No. of mice", "setting": "[32]", "result": "Mice surviving 8/8"}, {"measurement": "IC50", "setting": "[7]", "result": 0.29, "unit": "nM"}, {"measurement": "Days", "setting": "[33]", "result": "No death"}, {"measurement": "Weight change", "setting": "[34]", "result": 2, "unit": "%"}, {"measurement": "ILS at 100 mg/kg", "setting": "[35]", "result": 158, "unit": "%"}, {"measurement": "Weight change", "setting": "[36]", "result": -7, "unit": "%"}, {"measurement": "Weight change", "setting": "[37]", "result": -2, "unit": "%"}]}
{"smiles": "CC(=O)Nc1ccc2oc(C(=O)Nc3ccc4[nH]c(C(=O)N5CC(CCl)c6c5cc(O)c5ccccc65)cc4c3)cc2c1", "note": "(racemic)", "values": [{"measurement": "IC50", "setting": "[7]", "result": 1.2, "unit": "nM"}]}
